Runt-SMMHC FRET: inhibitors of human RUNX1 Runt domain binding to CBFb-SMMHC; inhibition, % at 20 µM; actives 0.74% (n = 220,000); Q01196+Q13951; AID 1434; Cerulean-Runt/Venus-CBFb-SMMHC FRET ratio 530/480, 1 h;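 active = mean inhibition across duplicate retests at 20 µM reaching about 50%, limit read from the data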;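 note: 0% = DMSO wells and 100% = wells with excess untagged CBFb-SMMHC; inhibitors lower the FRET ratio by blocking Runt binding to CBFb-SMMHC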
Target sequence (Q01196 whole entry, looked up, the tested form may be a part): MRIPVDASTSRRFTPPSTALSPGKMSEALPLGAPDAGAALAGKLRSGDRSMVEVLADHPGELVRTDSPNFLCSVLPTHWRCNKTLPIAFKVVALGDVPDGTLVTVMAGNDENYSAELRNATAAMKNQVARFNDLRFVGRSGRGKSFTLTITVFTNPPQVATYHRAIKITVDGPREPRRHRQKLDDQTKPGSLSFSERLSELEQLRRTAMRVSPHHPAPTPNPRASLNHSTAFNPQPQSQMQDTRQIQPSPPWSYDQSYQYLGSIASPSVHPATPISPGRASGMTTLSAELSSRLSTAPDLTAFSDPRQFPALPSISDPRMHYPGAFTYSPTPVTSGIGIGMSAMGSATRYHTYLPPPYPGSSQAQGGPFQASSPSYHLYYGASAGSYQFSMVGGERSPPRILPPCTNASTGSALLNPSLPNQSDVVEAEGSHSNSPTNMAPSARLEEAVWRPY
Target sequence (Q13951 whole entry, looked up, the tested form may be a part): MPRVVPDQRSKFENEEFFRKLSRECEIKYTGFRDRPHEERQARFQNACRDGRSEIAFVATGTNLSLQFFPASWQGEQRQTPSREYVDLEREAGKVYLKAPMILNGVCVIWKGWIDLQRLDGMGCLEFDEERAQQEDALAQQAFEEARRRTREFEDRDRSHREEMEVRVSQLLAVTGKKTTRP
RanGTP-Imp inh: disruptors of Ran-importin-beta complex formation – biochemical, FRET, CFP-Ran, YFP-importin-beta, homogeneous, primary screen; cell-free CFP-Ran/YFP-importin-beta FRET ratio; inhibition, % (test concentration not listed); actives 1.1% (n = 300,000);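 active = more than half of the replicate wells show a fall in the fluorescence ratio signal beyond about 16%, limit read from the data, passing the limit was not always enough; inconclusive = exactly half of the replicate wells pass the set limit; inactive = fewer than half of replicates pass the limit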;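 note: 0% = DMSO wells and 100% = Ran loaded with GDP instead of GTP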
Calpain2 inh: inhibitors of pig calpain II; purified calpain II, fluorogenic peptide substrate, 30 min; AID 1236; inhibition, % at 16 µM; actives 0.37% (n = 220,000);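 active = inhibition above about 50%, limit read from the data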
Runt-CBFb FRET: blocks binding of human RUNX1 Runt domain to CBFb; Q01196+Q13951; AID 1496; Cerulean-Runt/Venus-CBFb FRET ratio 530/480, 1 h; inhibition, % at 20 µM; actives 0.46% (n = 220,000);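 active = inhibition over about 50% at 20 µM in the single-dose screen, limit read from the data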;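 note: 0% = DMSO wells and 100% = excess unlabeled CBFb competitor control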
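test system = Cerulean-tagged RUNX1 Runt domain (FRET donor) fusion protein | reagent = Venus-CBFb binding partner, 100 nM | incubation = protein complex preformed 1 h, compound exposure 1 h, room temperature, dark | detection = FRET fluorescence | read-out basis = loss of energy transfer signal | controls = 5 µM unlabeled CBFb as full-inhibition high control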
FAS-TE inh: inhibitors of human fatty acid synthase thioesterase domain; recombinant FAS-TE, OMFH fluorogenic substrate, fluorescence endpoint; inhibition, % at 15 µM; AID 602261; P49327; actives 0.67% (n = 360,000);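 active = compounds whose normalised, plate-corrected inhibition of enzyme fluorescence in the single-dose primary screen is 50% or more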;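 note: 0% = DMSO with enzyme and 100% = substrate without enzyme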
RUNX1 CBFb TR: disrupts human RUNX1 Runt domain binding to CBFb; shares compounds with Runt-CBFb FRET; TR-FRET RUNX1 Runt domain-CBFb binding; inhibition, % at 20 µM; actives 20% (n = 480); AID 1502; in the data active = inhibition above about 40%
YIC counter: counter-screen for RanGTP-importin-beta inhibitors: YIC FRET probe; AID 435026; actives 40% (n = 1,000); IC50, µM; shares compounds with RanGTP-Imp inh; Purified YIC probe, intramolecular FRET ratio YFP/CFP;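 active = fitted half-maximal inhibitory concentration no more than tenfold above the top dose tested; inconclusive = flat fit with 30 to 70% activity, or poor fit; inactive = half-maximal concentration beyond tenfold above the top dose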
* = called active by the depositor; i = inactive; ? = inconclusive; / = not tested or not shown. Shown are actives, neighbours in structure and some others; about 2.1% of the full set was active somewhere.

SMILES	Runt-SMMHC FRET	RanGTP-Imp inh	Calpain2 inh	Runt-CBFb FRET	FAS-TE inh	others
CCOC(=O)c1c(NC(=O)C(c2ccccc2)c2ccccc2)sc2c1C1CCN2CC1	-1	1	2	-2	-5
C=C(C)[C@@H]1C2C(=O)O[C@H]1[C@H]1OC(=O)[C@@]34OC3C[C@]2(O)[C@@]14C (stereo partly specified)	/	/	/	/	-2
CCCCn1c(=O)c(C(=O)Nc2nc3ccccc3[nH]2)c(O)c2ccccc21	-2	/	/	-2	/
CCCCCn1c(=O)c(C(=O)NCCc2ccccc2)c(O)c2ccccc21	/	1	/	/	24
COCCOC(=O)c1c(N)n(Cc2ccccc2)c2nc3ccccc3nc12	108*	19*	i	51*	5	RUNX1 CBFb TR=1;YIC counter=46*
CCCNC(=O)c1c(N)n(CC2CCCO2)c2nc3ccccc3nc12 (stereo unspecified)	78*	-3	i	4	6
O=c1c2ccccc2nc(SCC2CCCCO2)n1-c1ccccc1 (stereo unspecified)	0	0	19	-1	19
CC(=O)c1c(O)n(-c2cccc(Cl)c2)c(=O)[nH]c1=O (tested in a mixture with another compound)	-1	3	-4	2	-6
CCCCn1c(NC(=O)c2ccco2)c(C(=O)OCC)c2nc3ccccc3nc21	60*	71*	i	18	6
CCOC(=O)c1c(N)n(Cc2ccco2)c2nc3ccccc3nc12	70*	/	i	48	-14
Cc1cc(=O)oc2cc3c(cc12)CCCN3	/	84*	/	/	-4
CCOC(=O)c1c(NC(NC(=O)CF)C(Cl)(Cl)Cl)sc2c1CCCC2 (stereo unspecified)	5	0	5	2	28
COc1ccc2c3c([nH]c2c1)C(C)=NCC3	73*	62*	-364	4	-4
COCCCn1c(N)c(C(=O)NCCC(C)C)c2nc3ccccc3nc21	88	103*	i	17	12
CC[n+]1c(/C=C/C=C/c2ccc(N(C)C)cc2)sc2ccccc21	5	-1	14	2	-4
COC(=O)C1=C(c2ccc(OC(F)(F)F)cc2)C[C@@H]2CC[C@H]1N2C(=O)NCCOc1ccc(OC)cc1	/	/	/	/	12
Nc1c(C(=O)NCc2ccco2)c2nc3ccccc3nc2n1CCN1CCOCC1	81*	46*	i	41	-2
CC12CCC(=O)C=C1CC(N1CC1)C1C2CCC2(C)C(O)CCC12 (stereo unspecified)	/	/	/	/	-2
Cc1oc(-c2ccc(F)cc2F)nc1CN1C[C@@H]2C[C@@H](C1)c1cccc(=O)n1C2	1	-2	-32	0	-4
CCOC(=O)c1c(NC(=O)c2c(N)n(CCCOC)c3nc4ccccc4nc23)sc2c1CCCC2	101*	6	-135	69*	5
Oc1cc2c(cc1O)[C@H]1c3ccccc3CN[C@@H]1CC2	56*	1	-21	35	/
Nc1c(C(=O)OC2CCCCC2)c2nc3ccccc3nc2n1CC1CCCO1 (stereo unspecified)	106*	23*	/	54*	16	RUNX1 CBFb TR=38;YIC counter=27*
CN(C)c1ccc(/C=C2/C(=N\O)C3CCN2CC3)cc1	29	57*	-8	1	-8
Nc1c(C(=O)NCCCc2ccccc2)c2nc3ccccc3nc2n1Cc1cccs1	25	66*	-223	5	22
Cc1noc(C)c1CC(=O)N1CCCC(N2CCN(c3ccccc3F)CC2)C1 (stereo unspecified)	/	0	/	/	-9
SMILES	Runt-SMMHC FRET	RanGTP-Imp inh	Calpain2 inh	Runt-CBFb FRET	FAS-TE inh	others
Cc1ccc(N/N=C/c2c(O)n(-c3ccccc3)c(=O)[nH]c2=O)cc1	2	1	-5	2	-5
O=C1NC(=S)NC(=O)C1=Cc1cccn1-c1ccc(O)cc1	42	4	-53	57*	-4	RUNX1 CBFb TR=90*
CCOC(=O)c1nc2ccccc2c(=O)n1-c1ccc(C)cc1	-3	7	-2	2	4
CCCCCn1c(N)c(C(=O)NCc2cccs2)c2nc3ccccc3nc21	19	56*	-171	3	/
CC(Cc1ccc(O)cc1)NCC(O)c1cc(O)cc(O)c1 (stereo unspecified)	7	17*	-12	13	2
CCC[N+]12CCC(CC1)C(=C(c1ccccc1)c1ccccc1)C2	-1	-1	-7	52*	-8	RUNX1 CBFb TR=-283
Cc1noc(C)c1COc1ccc(C(=O)NCC2(N(C)C)CCCCC2)cc1	/	/	/	/	-8
CCCOC(=O)c1c(N)n(Cc2cccs2)c2nc3ccccc3nc12	108*	?	i	40	5
CC(C)n1c(O)c(C2c3cc(Cl)ccc3Oc3[nH]c(=O)n(C(C)C)c(=O)c32)c(=O)[nH]c1=O (stereo unspecified)	75*	22*	32	60*	-4	RUNX1 CBFb TR=32;YIC counter=>50
CN1CN(c2cccc([N+](=O)[O-])c2)CN=C1N[N+](=O)[O-]	0	-1	-17	2	-7
CCCCn1c(N)c(C(=O)OCCOC)c2nc3ccccc3nc21	107*	?	-331	62*	-4	RUNX1 CBFb TR=27
Cc1cc(OC(=O)N(C)C)nc(SCc2c(Cl)cccc2Cl)n1	-1	3	16	-1	9
COc1ccc(CCNCc2ccccn2)cc1OC	0	-4	3	0	-9
COc1ccc2c3c1OC1C(O)C=CC4C(C2)[N+](C)(C)CCC341 (stereo unspecified)	/	0	/	/	-5
C=C(COC(C)=O)CC1CC(O)[C@]2(C)OC3CC4OC5C[C@]6(C)O[C@]7(C)CCC8OC9C[C@]%10(C)OC%11C(C)=CC(=O)OC%11CC%10OC9C[C@@H](C)C8OC7CC6O[C@]5(C)C/C=C\C4OC3CC2O1 (stereo partly specified)	0	2	-74	-2	87*
COc1cccc(N(C(C)=O)C2=NCCCS2)c1	/	1	/	/	-2
c1cc2c(cc1[C@H]1OC[C@H]3[C@@H]1CO[C@H]3c1ccc3c(c1)OCO3)OCO2	/	/	/	/	16
CC[n+]1c(/C=C/N(C)c2ccccc2)sc2ccc(Cl)cc21	43	?	-2	55*	-10	RUNX1 CBFb TR=9
Nc1c(C(=O)NCc2ccco2)c2nc3ccccc3nc2n1Cc1ccc(F)cc1	74*	43*	i	16	4
Nc1c(C(=O)NCc2ccco2)c2nc3ccccc3nc2n1Cc1ccccc1	76*	55*	-499	68*	23
C[C@]12CCC(=O)CC1CCC1C2CC[C@]2(C)C(OC(=O)CCC(=O)O)CCC12 (stereo partly specified)	/	-2	/	/	-6

Bioassay records deposited in PubChem by several laboratories.
